In ChEMBL document CHEMBL1123028, “Synthesis and biological effects of novel thiocolchicines. 3. Evaluation of N-acyldeacetylthiocolchicines, N-(alkoxycarbonyl) deacetylthiocolchicines, and O-ethyldemethylthiocolchicines. New synthesis of thiodemecolcine and antileukemic effects of 2-demethyl- and 3-demethylthiocolchicine” (J Med Chem, 1985):

Columns and labels:
[1] = species: Mus musculus; assay: Compound was evaluated for the antitumor activity against P388 lymphocytic leukemia in mice; T/C = (days test animal live/days control animals live x100); type: functional
How it was run: (§1)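 P388 lymphocytic leukemia implanted ip in mice, run to NCI Developmental Therapeutics Program protocols. Treatment given on a QD1 × 9 schedule. T/C = median survival time of treated animals / median survival time of untreated controls × 100. Value reported at the dose level giving the highest T/C. Activity requires duplicate tests with T/C ≥ 120%; a reproducible T/C ≥ 175% counts as significant.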

[2] = species: Mus musculus; assay: MED(minimum effective dose) against P388 lymphocytic leukemia in mice; this dose produced T/C greater than the threshold value of 125; type: functional; parameters: unit: mg/kg
How it was run: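 P388 leukemia implanted ip in mice, treated on a QD1 × 9 schedule under NCI Developmental Therapeutics Program protocols. Minimum effective dose (mg/kg) taken as the lowest dose giving T/C, as survival of treated versus control animals × 100, above the threshold of 125.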

[3] = (§2) Lethal dose after the intraperitoneal injection in a group of 10 mice; type: toxicity, organism-based; conditions: mouse, in vivo, ip
How it was run: (§3)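 NIH general purpose mice (ca. 20 g) were given a single ip injection in an Emulphor EL-620 mixture. Groups of 10 were used at each of usually at least five dose levels. One set of 10 mice received the emulphor mixture alone as a control for each compound. Survivors were counted 7 days after injection, and LD50 (mg/kg) with 95% confidence interval was derived by probit analysis.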

[4] = species: Mus musculus; assay: Antitumor activity against P388 lymphocytic leukemia in mice; type: functional; how it was run: as §1
[5] = system: Mus musculus; assay: as §2; type: toxicity, organism-based; conditions: in vivo, ip; how it was run: as §3
[6] = species: Mus musculus; assay: Compound was evaluated for the antitumor activity against P388 lymphocytic leukemia in mice; type: functional; how it was run: as §1
[7] = species: Mus musculus; assay: Compound was evaluated for the antitumor activity against P388 lymphocytic leukemia in mice; T/C = days test animal live/days control animals live x100; type: functional; how it was run: as §1
[8] = species: Mus musculus; assay: Compound was evaluated for the antitumor activity against P388 lymphocytic leukemia in mice;T/C=days test animal live/days control animals live x100); type: functional; how it was run: as §1

| Structure (SMILES) | T/C [1] | MED [2] | LD50 [3] | Dose [4] | Binding [5] | T/C [6] | T/C [7] | T/C [8] |
| --- | --- | --- | --- | --- | --- | --- | --- | --- |
| CCCCOC(=O)N[C@H]1CCc2cc(OC)c(OC)c(OC)c2-c2ccc(SC)c(=O)cc21 | 142 | <3 | 81 mg/kg | 3 mg/kg | – | – | – | – |
| CN[C@H]1CCc2cc(OC)c(OC)c(OC)c2-c2ccc(SC)c(=O)cc21 | 131 | 50 | – | 100 mg/kg | > 100 mg/kg | – | – | – |
| COc1cc2c(c(OC)c1OC)-c1ccc(SC)c(=O)cc1[C@@H](NC(=O)Oc1ccccc1)CC2 | – | 2.5 | > 50 mg/kg | 5 mg/kg | – | 164 | – | – |
| CCOC(=O)N[C@H]1CCc2cc(OC)c(OC)c(OC)c2-c2ccc(SC)c(=O)cc21 | – | 0.38 | – | 1.5 mg/kg | – | – | 172 | – |
| C=COC(=O)N[C@H]1CCc2cc(OC)c(OC)c(OC)c2-c2ccc(SC)c(=O)cc21 | 152 | 1.5 | 87.5 mg/kg | 3 mg/kg | – | – | – | – |
| COc1cc2c(c(OC)c1O)-c1ccc(SC)c(=O)cc1[C@@H](NC(C)=O)CC2 | – | 2.5 | 68.1 mg/kg | 10 mg/kg | – | 148 | – | – |
| CCOCC(=O)N[C@H]1CCc2cc(OC)c(OC)c(OC)c2-c2ccc(SC)c(=O)cc21 | – | 0.38 | 5.1 mg/kg | 1.5 mg/kg | – | – | – | 229 |
| COc1c(O)cc2c(c1OC)-c1ccc(SC)c(=O)cc1[C@@H](NC(C)=O)CC2 | – | 1.25 | – | 5 mg/kg | – | 194 | – | – |
| COc1cc2c(c(OC)c1OC)-c1ccc(SC)c(=O)cc1[C@@H](N(C)C(=O)C(F)(F)F)CC2 | 145 | 5 | 18.6 mg/kg | 10 mg/kg | – | – | – | – |
| COc1cc2c(c(OC)c1OC)-c1ccc(SC)c(=O)cc1[C@@H](NC=O)CC2 | – | <0.75 | 58.2 mg/kg | 0.75 mg/kg | – | 171 | – | – |
| COc1cc2c(c(OC)c1OC)-c1ccc(SC)c(=O)cc1[C@@H](NC(=O)c1ccccc1)CC2 | 155 | <2.5 | 40 mg/kg | 2.5 mg/kg | – | – | – | – |
| COc1cc2c(c(OC)c1OC)-c1ccc(SC)c(=O)cc1[C@@H](NC(=O)C(F)(F)F)CC2 | – | 0.32 | 0.9 mg/kg | 0.62 mg/kg | – | 148 | – | – |
| CCCC(=O)N[C@H]1CCc2cc(OC)c(OC)c(OC)c2-c2ccc(SC)c(=O)cc21 | – | 0.19 | – | 1.5 mg/kg | – | 231 | – | – |
| COc1cc2c(c(OC)c1OC)-c1ccc(OC)c(=O)cc1[C@@H](NC(C)=O)CC2 [COLCHICINE] | – | 0.06 | – | 0.5 mg/kg | – | 245 | – | – |
| COc1cc2c(c(OC)c1OC)-c1ccc(SC)c(=O)cc1[C@@H](NC(C)=O)CC2 [THIOCOLCHICINE] | – | 0.05 | – | 0.18 mg/kg | – | 193 | – | – |
